# The list is not random: actives were taken first. Their share in the collection is about 1.6%.
# Bfl-1 A1 inh = caspase 3/7 activation in MEF A1-2A-BIM cells, primary screen, A1 inhibitor project, cell-based, luminescence, HTS; Caspase-Glo 3/7 luminescence, 3 h; percent of clofoctol response, vehicle zero; caspase activation, % (test concentration not listed); 330,000 tested, 0.066% active; AID 2462, 2010;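 active means over half of replicate activation scores above 10%, or exactly half above 10 with the replicate mean above 10; inconclusive means replicate mean below 10 yet half the replicates above 10; inactive means over half of replicates below 10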
# SR-BI DiI inh = inhibitors of SR-BI mediated HDL lipid uptake, primary screen, ldlA[mSR-BI] cells, fluorescence, single point; inhibition, % at 12.5 µM; Scavenger receptor class B member 1 (Mus musculus), Q61009; ldlA[mSR-BI] CHO cells, DiI-HDL uptake fluorescence, 3 h; 320,000 tested, 0.96% active; AID 488896, 2010;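 active means mean replicate inhibition of at least 70% and a set share of replicates each scoring 70 or more; inconclusive means meets just one of the two criteria; inactive means fails both criteria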
# Target sequence (Q61009 whole entry, looked up): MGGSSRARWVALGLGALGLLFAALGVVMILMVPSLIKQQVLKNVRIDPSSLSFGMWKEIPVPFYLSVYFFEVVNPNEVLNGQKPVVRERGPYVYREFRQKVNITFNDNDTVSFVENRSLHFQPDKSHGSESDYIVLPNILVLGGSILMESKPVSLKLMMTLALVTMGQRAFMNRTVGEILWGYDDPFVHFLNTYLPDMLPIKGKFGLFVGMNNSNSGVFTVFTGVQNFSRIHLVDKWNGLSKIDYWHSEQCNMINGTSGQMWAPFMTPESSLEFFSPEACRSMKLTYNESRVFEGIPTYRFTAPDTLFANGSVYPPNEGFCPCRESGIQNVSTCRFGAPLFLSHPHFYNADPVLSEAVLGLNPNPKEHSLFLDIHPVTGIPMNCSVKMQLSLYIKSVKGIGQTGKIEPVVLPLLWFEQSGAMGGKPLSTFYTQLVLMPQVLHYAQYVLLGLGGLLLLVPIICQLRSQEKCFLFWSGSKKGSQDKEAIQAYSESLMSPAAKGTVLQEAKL
# Vif inh = HIV Vif self-association inhibitors, primary screen, imaging, HEK293T, single point; HEK293T cells, Vif self-association by quenched fluorescence, 24 h; inhibition, % at 7.49 µM; 340,000 tested, 0.35% active; in the data active means inhibition above about 50%, passing the limit was not always enough; inconclusive means no clear call, values can overlap the other calls; inactive means below about 31%
# TAG inh = inhibitors of triacylglycerol accumulation, primary screen, cell-based, uHTS, fluorescence, H9c2. H9c2 cells, Nile Red lipid (TAG) fluorescence; cells loaded with 200 µM oleic acid. inhibition, % at 12.5 µM. 230,000 tested, 0.66% active. AID 651582, 2012;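 active means pattern-corrected inhibition of lipid staining of at least 50% with the nuclear-stain viability signal not falling by more than 50%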
# SR-BI DiI-HDL act = activators of SR-BI mediated DiI-HDL uptake, primary screen, ldlA[mSR-BI] CHO cells, DiI fluorescence; activation, % at 12.5 µM; AID 504775, 2011; 3 h; 100 = double the neutral-control signal; 320,000 tested, 0.096% active;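 active means mean replicate activation of at least 60% and every replicate at or above 60%; inconclusive means mean or all-replicate condition met, but not both; inactive means mean below 60% and not all replicates reaching 60%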
#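 Material – SR-BI-overexpressing, LDLR-lacking CHO cells · Medium – BSA-supplemented, HEPES-buffered Ham's F12, pH 7.4 · Doses – single concentration · Times – compound with DiI-HDL co-incubation, 3 h at 37 °C · Measured by – bottom-read fluorescence, 550/595 nm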
# Hits are given with their value; n = inactive; u = inconclusive; x = not tested or not shown.
SMILES,Bfl-1 A1 inh,SR-BI DiI inh,Vif inh,TAG inh,SR-BI DiI-HDL act
CC(C)N1CCc2c(sc(NC(=O)Cc3ccccc3)c2C(N)=O)C1,n,n,n,n,n
Cc1cc(C)cc(NC(=O)COC(=O)COc2ccc(N(C)S(=O)(=O)c3cccs3)cc2)c1,n,n,50,n,n
CCOc1cc(NC(=S)Nc2ccccc2)c(OCC)cc1NC(=O)c1ccccc1,n,81,n,x,n
Cc1ccc(C(=O)Nc2cc(Cl)ccc2N2CCCCC2)s1,n,77,n,n,n
COc1ccc(CC(=O)OCC(=O)NCc2ccc(Cl)cc2)cc1,n,n,80,n,n
CC(C)C(=O)Nc1ccc(C(=O)N/N=C/C2CC3C=CC2C3)cc1 (configuration not stated),n,n,58,n,n
CCC(=O)Nc1ccc(-c2cc(-c3ccccc3)nc(-c3ccc(NC(=O)CC)cc3)n2)cc1,n,n,n,n,103
CNc1nc(-c2ccc3c(c2)CCN3C(=O)c2ccccc2F)cs1,x,n,n,n,n
Nc1ncnc(Nc2ccccc2Cl)n1,n,n,n,n,n
Cc1cc(NC(=S)N(CCCN2CCN(C)CC2)Cc2ccco2)ccc1Cl,n,n,n,n,n
COc1ccc(N2CCN(C3CCCN(C(=O)C4=C(C)OCCO4)C3)CC2)cc1 (configuration not stated),n,n,n,n,n
CC(C)(C)NC(=O)CSc1nc(O)cc(=O)n1-c1ccccc1,n,n,94,x,n
COc1ccc(OCc2nn[nH]n2)cc1,n,n,n,x,n
O=C(NC1CCCCC1)c1ccc2snnc2c1,n,n,n,x,n
CCOc1ccc(/C=N/NC(=O)c2nnn(-c3nonc3N)c2-c2ccc(OCC)cc2)cc1,n,n,n,x,n
O=C(CCl)N(c1ccccc1)c1c[nH]c2ccccc12,n,n,n,79,n
N#Cc1nc(-c2ccc(OCc3ccc(Cl)cc3)cc2)oc1N1CCOCC1,n,75.5,n,x,n
COc1ccc(NC(=O)C(=O)c2cn(CC(=O)N3CCCC3)c3ccccc23)c(OC)c1,n,72.3,n,n,n
O=C(Cn1cnc([N+](=O)[O-])c1)Nc1ccc(F)c(Cl)c1,x,n,n,x,n
Cc1cc(C)n(-c2ccc(C(=O)Nc3nc4ccccc4s3)cc2)n1,n,70,n,x,n
O=C(NCC(c1cccs1)N1CCOCC1)c1cc(-c2ccc(F)cc2)nc2ccccc12 (configuration not stated),n,84,n,n,n
O=C(C[n+]1cccc2ccccc21)c1ccc(Br)cc1,n,n,93,n,n
CCOc1ccccc1NC(=O)c1ccc(S(=O)(=O)N2CCCCC2)cc1,n,76.1,n,x,n
CCN1C/C(=C/c2ccc(OC)c(O)c2)C(=O)/C(=C/c2ccc(OC)c(O)c2)C1,n,n,n,n,n
CCCCCN(C(=O)CCC(=O)OCC(=O)N1CCCC(C)C1)c1c(N)n(CCCC)c(=O)[nH]c1=O (configuration not stated),n,n,x,n,n
SMILES,Bfl-1 A1 inh,SR-BI DiI inh,Vif inh,TAG inh,SR-BI DiI-HDL act
O=C(COc1ccc(Cl)cc1Cl)N/N=C/c1cccnc1,n,n,n,x,n
O=[N+]([O-])c1cc(S(=O)(=O)Nc2ccc(Cl)cc2)ccc1N/N=C/c1ccncc1,n,72.2,67.4,n,n
CC1CN(CCC(=O)Nc2ccc3c(c2)OCO3)CC(C)O1 (configuration not stated),n,80.1,n,x,n
CC1(C)Cc2c(cnn2-c2ccccc2)C(=O)/C1=N\NC(=O)c1ccccc1N,n,75.2,n,x,n
COc1ccc(-c2cc(-c3nc4ccccn4c3NCc3ccccc3)ccc2OC)cc1,n,u,77,n,n
CC(C)CN1CCN(C(=O)COC(=O)c2ccc(S(C)(=O)=O)c([N+](=O)[O-])c2)CC1,x,x,x,65,x
Cc1ccc(C(=O)C[n+]2cccc3ccccc32)cc1,n,n,n,n,n
CCSc1nc(C)nc2sc(C)c(C)c12,n,x,n,n,x
Cc1ccc(NC(=O)c2nc[nH]c2C(=O)NCCCNC(=O)c2[nH]cnc2C(=O)Nc2ccc(C)cc2)cc1,n,n,n,n,n
Cc1ccc(N(CC(=O)NC2CCCCC2)C(=O)Cn2nnc(-c3ccc(C)o3)n2)cc1,n,n,n,n,n
Cc1nnc(SCCC(C)C)[nH]c1=O,n,n,n,n,95.8
O=C(Nc1ccc2ncccc2c1)c1ccccc1Br,n,n,n,n,214
CCN(CC)S(=O)(=O)c1ccc2oc(C(=O)NC(C)C)c(C)c2c1,n,n,n,n,n
Cc1onc(-c2c(Cl)cccc2Cl)c1NC(=O)NN(C)C,n,n,n,n,n
Cc1ccc(C(=O)N/N=C/c2cc(Br)ccc2O)cn1,n,74.7,n,x,n
C=C[C@]1(C)C[C@@H](OC(=O)CSCCN(CC)CC)[C@]2(C)C(C)CC[C@]3(CCC(=O)[C@H]32)[C@@H](C)[C@@H]1O (some centres not stated),n,n,u,n,n
Cc1c(C(=O)OCC(C)C)[nH]c2c1C(=O)CC(c1ccco1)C2 (configuration not stated),n,n,n,x,n
OC[C@@H]1CN(Cc2cccs2)C[C@H](n2cnc3c(NC4CCC4)ncnc32)O1,x,x,n,n,x
CCOc1cc([N+](=O)[O-])cc(/C=N/NC(=O)c2c(-c3ccccc3)noc2C)c1O,n,72.0,n,n,n
COc1ccc(NC(=O)C2CCN(C(=O)C3CC(=O)N(c4ccc(C)cc4)C3)CC2)cc1 (configuration not stated),x,n,n,x,n
CCC(C)(C)c1ccc(OCCCC[n+]2ccccc2)c(C(C)(C)CC)c1,n,n,n,52,n
O=C(COc1ccccc1Cl)NNC(=O)c1ccc(-n2cncn2)c([N+](=O)[O-])c1,n,n,n,n,n
CC(C)CC(N)c1csc(Nc2ccc(C(F)(F)F)cn2)n1 (configuration not stated),x,x,n,n,x
O=C(Nc1ccc(NC(=O)N2CCN(c3ccccc3O)CC2)cc1)N1CCN(c2ccccc2O)CC1,n,74.1,n,x,n
CC(C)=CCN1CCN(CCC2=C(C)CCCC2(C)C)CC1CCO (configuration not stated),n,n,n,n,n
COC(=O)c1cc(Cl)c(NC(=O)c2ccc(C(C)(C)C)cc2)cc1OC,n,n,n,x,n
O=S(=O)(Nc1nc2ccccc2nc1NCc1ccco1)c1ccc(Cl)cc1,n,n,62.0,x,n
Oc1ccc(C[C@H]2CN([C@@H](Cc3ccc(O)cc3)CN3CCC[C@@H]3CN3C(=S)NC[C@@H]3Cc3ccccc3)C(=S)N2CCc2ccccc2)cc1,x,x,n,x,x
CCCc1nc2ccc(NC(=O)NCCC(=O)OCC)cc2c(=O)n1Cc1cccc(Cl)c1,n,n,n,n,n
